37 compounds from ChEMBL document CHEMBL4808167, “Design, Synthesis, and Evaluation of Small Molecule Gαq/11 Protein Inhibitors for the Treatment of Uveal Melanoma” (J Med Chem, 2021) can be followed below.

The term inhibition denotes the relative decrease from the control value, in per cent. In general, IC50 refers to the concentration at which inhibition is half-maximal.

Structures are written as SMILES. A value given as a limit tells only on which side of the number the result lay.

The target in test [1] is GNAQ/GNA11 (Homo sapiens) (UniProt P50148+P29992). Briefly: Inhibition of Galphaq/11 (unknown origin) expressed in CHO cells coexpressing M1 receptor assessed as reduction in carbachol-induced IP1 accumulation at 10 uM preincubated for 1 hr followed by carbachol stimulation and measured after 1 hr by HTRF assay relative to control. The conditions noted are these: time 2.0 hrs. Format: cell-based. A general note: Time-resolved FRET reads energy transfer from a long-lived donor to a nearby acceptor.

A short description of test [2]: Antiproliferative activity against human 92.1 cells assessed as inhibition of cell growth after 72 hrs by CCK8 assay. The conditions noted are these: Homo sapiens, 921, 72 h. Format: functional, cell-based. In outline:
(§1)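 92.1 or MP41 cells in RPMI-1640 with 10% FBS were seeded at 3 × 10³ cells/well. Exposed to serial concentrations for 72 h at 37 °C, 5% CO₂. CCK-8 added for 1−4 h, absorbance read at 450 nm. IC₅₀ from concentration−response curve fit, mean ± SD.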
For orientation: Tetrazolium dyes change colour on reduction, which living cells bring about.

A short description of test [3]: Antiproliferative activity against human MP41 cells assessed as inhibition of cell growth after 72 hrs by CCK8 assay. Format: functional, cell-based. As to conditions: MP41, 72 h. In short, it runs like this:
as §1

Turning to `CC[C@H](C)C(=O)N1CCn2cc(-c3ccccc3)nc2[C@@H]1C(C)C`, the inhibition in test [1] turned out to be 12.9%. Besides, the IC50 in test [2] and in test [3] was more than 100 µM in each case.

On to `CC[C@@H](C)[C@H](N)C(=O)N1CCn2cc(-c3ccccc3)nc2[C@H]1C(C)C`, for which the inhibition in test [1] was found to be 0.96%. Moreover, the IC50 in test [2] is more than 100 µM; in test [3], 97.2 µM.

`CC(C)[C@H](N)C(=O)N1CCn2cc(-c3ccccc3)nc2[C@@H]1CC1CCCCC1`: the inhibition in test [1] was determined as 21.7%. Moreover, the IC50 in test [2] worked out at 40.3 µM; in test [3], 83 µM.

Regarding `CC(C)C[C@@H]1c2nc(-c3ccccc3)cn2CCN1C(=O)C(C)C`, the inhibition in test [1] came to 2.6%. In addition, the IC50 in test [2] and in test [3] was more than 100 µM throughout.

Take `CC[C@H](C)C(=O)N1CCn2cc(-c3ccccc3)nc2[C@H]1CC(C)C`: in test [1], the inhibition is 1.1%. Further, the IC50 in test [2] came out at 84.4 µM; in test [3], 85.8 µM.

For `CC[C@H](C)C(=O)N1CCn2cc(-c3ccccc3)nc2[C@@H]1CC1CCCCC1`, in test [1], the inhibition turned out to be 47.1%. The values for the IC50 in test [2] and in test [3] were 27.4 µM and 79 µM, respectively.

As for `CC(C)[C@H]1c2nc(-c3ccccc3)cn2CCN1C(=O)[C@@H](N)CS`, the inhibition in test [1] is 33.9%. For the same compound, the IC50 in test [2] is 65.7 µM; in test [3] it was more than 100 µM.

For `CC(C)[C@@H]1c2nc(-c3ccccc3)cn2CCN1C(=O)[C@@H](N)Cc1ccc(O)cc1`, the inhibition in test [1] was 18%. Besides, the values for the IC50 in test [2] and in test [3] were more than 100 µM and 97.6 µM, respectively.

Take `C[C@H](N)C(=O)N1CCn2cc(-c3ccccc3)nc2[C@@H]1CC1CCCCC1`: the inhibition in test [1] stood at 17.1%. Further, the IC50 in test [2] turned out to be 35.5 µM; in test [3] it was 95.9 µM.

Take `C[C@H]1c2nc(-c3ccccc3)cn2CCN1C(=O)[C@@H](N)CS`: the inhibition in test [1] worked out at 24.4%. For the same compound, the IC50 in test [2] and in test [3] was more than 100 µM throughout.

Turning to `CC(C)C[C@@H]1c2nc(-c3ccccc3)cn2CCN1C(=O)[C@@H](N)Cc1ccc(O)cc1`, in test [1], the inhibition is 3.7%. The IC50 in test [2] and in test [3] was more than 100 µM in each case.

Regarding `CSCC[C@H](N)C(=O)N1CCn2cc(-c3ccccc3)nc2[C@@H]1CC1CCCCC1`, the inhibition in test [1] turned out to be 12.4%. The IC50 in test [2] was 42 µM; in test [3], more than 100 µM.

Consider `NCC(=O)N1CCn2cc(-c3ccccc3)nc2[C@@H]1CC1CCCCC1`, for which the inhibition in test [1] is 21.9%. The IC50 was 19.3 µM in test [2] and more than 100 µM in test [3].

In the case of `O=C([C@@H]1CCCN1)N1CCn2cc(-c3ccccc3)nc2[C@@H]1CC1CCCCC1`, in test [1], the inhibition came out at 14.2%. Moreover, the IC50 in test [2] amounted to 27.4 µM; in test [3], 63.4 µM.

`N=C(N)NCCC[C@H](N)C(=O)N1CCn2cc(-c3ccccc3)nc2[C@@H]1CC1CCCCC1`: the inhibition in test [1] was determined as 6.2%. The IC50 in test [2] and in test [3] was more than 100 µM throughout.

For `N[C@@H](Cc1ccccc1)C(=O)N1CCn2cc(-c3ccccc3)nc2[C@@H]1CC1CCCCC1`, the inhibition in test [1] was determined as 21.2%. The IC50 in test [2] was 30.1 µM; in test [3], 25.5 µM.

Consider `N[C@@H](CC(=O)O)C(=O)N1CCn2cc(-c3ccccc3)nc2[C@@H]1CC1CCCCC1`, for which the inhibition in test [1] worked out at 10.2%. For the same compound, the IC50 in test [2] and in test [3] was more than 100 µM in each case.

As for `CN[C@@H](CS)C(=O)N1CCn2cc(-c3ccccc3)nc2[C@H]1CC(C)C`, in test [1], the inhibition was found to be 13.2%. Moreover, the results for the IC50 in test [2] and in test [3] were more than 100 µM and 59.3 µM, respectively.

`CC(C)C[C@@H]1c2nc(-c3ccccc3)cn2CCN1C(=O)[C@@H](N)CS`: the inhibition in test [1] amounted to 50.4%. For the same compound, the half-maximal inhibitory concentration (IC50) in test [2] was 64.1 µM; in test [3], 47.7 µM.

As for `N[C@@H](CS)C(=O)N1CCn2cc(-c3ccccc3)nc2[C@@H]1Cc1ccccc1`, in test [1], the inhibition stood at 22.9%. Further, the IC50 in test [2] came out at 45.2 µM; in test [3], 19.8 µM.

As for `CC(C)[C@H]1c2nc(-c3ccccc3)cn2CCN1C(=O)[C@@H](N)CO`, the inhibition in test [1] was determined as 2.8%. Also, the IC50 in test [2] and in test [3] was more than 100 µM throughout.

For `CN[C@@H](CS)C(=O)N1CCn2cc(-c3ccccc3)nc2[C@@H]1C(C)C`, the inhibition in test [1] came out at 11.5%. Moreover, the IC50 in test [2] is 45 µM; in test [3], more than 100 µM.

Turning to `CC[C@H](C)C(=O)N1CCn2cc(-c3ccccc3)nc2[C@H]1C(C)C`, the inhibition in test [1] turned out to be 11.8%. Besides, the 50% inhibitory concentration (IC50) in test [2] and in test [3] was more than 100 µM throughout.

In the case of `CN[C@@H](CS)C(=O)N1CCn2cc(-c3ccccc3)nc2[C@H]1C(C)C`, in test [1], the inhibition came out at 30.5%. The IC50 in test [2] and in test [3] was more than 100 µM throughout.

With `CC(C)C[C@H]1c2nc(-c3ccccc3)cn2CCN1C(=O)[C@@H](N)CS`, the inhibition in test [1] is 25.3%. Further, the IC50 in test [2] stood at 35.2 µM; in test [3], 91.9 µM.

`CN[C@@H](CS)C(=O)N1CCn2cc(-c3ccccc3)nc2[C@@H]1CC1CCCCC1`: in test [1], the inhibition is 30%. In addition, the IC50 amounted to 24 µM in test [2] and 27.8 µM in test [3].

For `CCN(CC)[C@@H](CS)C(=O)N1CCn2cc(-c3ccccc3)nc2[C@@H]1CC1CCCCC1`, the inhibition in test [1] amounted to 24.2%. The IC50 in test [2] and in test [3] was more than 100 µM in each case.

For `N[C@@H](Cc1c[nH]c2ccccc12)C(=O)N1CCn2cc(-c3ccccc3)nc2[C@@H]1CC1CCCCC1`, the inhibition in test [1] amounted to 7.4%. Moreover, the IC50 in test [2] was 20.6 µM; in test [3] it was 15.6 µM.

As to `O=C(CCS)N1CCn2cc(-c3ccccc3)nc2[C@@H]1CC1CCCCC1`, in test [1], the inhibition came to 19.8%. Besides, the figures for the IC50 in test [2] and in test [3] were 29.1 µM and more than 100 µM, respectively.

Turning to `CC(C)[C@@H]1c2nc(-c3ccccc3)cn2CCN1C(=O)[C@@H](N)CO`, the inhibition in test [1] came out at 9.5%. In addition, the IC50 in test [2] and in test [3] was more than 100 µM throughout.

As to `CC(C)C(=O)N1CCn2cc(-c3ccccc3)nc2[C@H]1C(C)C`, the inhibition in test [1] turned out to be 14.4%. The IC50 in test [2] and in test [3] was more than 100 µM each time.

For `NCCCC[C@H](N)C(=O)N1CCn2cc(-c3ccccc3)nc2[C@@H]1CC1CCCCC1`, the inhibition in test [1] was determined as 36.8%. For the same compound, the IC50 in test [2] and in test [3] was more than 100 µM each time.

As to `CN(C)[C@@H](CS)C(=O)N1CCn2cc(-c3ccccc3)nc2[C@@H]1CC1CCCCC1`, the inhibition in test [1] stood at 11.9%. The IC50 in test [2] and in test [3] was more than 100 µM in each case.

For the compound `CC(C)C[C@H](N)C(=O)N1CCn2cc(-c3ccccc3)nc2[C@@H]1CC1CCCCC1`, the inhibition in test [1] was determined as 15.9%. Besides, the IC50 in test [2] came to 55.4 µM; in test [3] it was 33.5 µM.

Turning to `N[C@@H](CCC(=O)O)C(=O)N1CCn2cc(-c3ccccc3)nc2[C@@H]1CC1CCCCC1`, the inhibition in test [1] came out at 16.2%. In addition, the half-inhibitory concentration (IC50) in test [2] and in test [3] was more than 100 µM throughout.

Regarding `C[C@@H](CS)C(=O)N1CCn2cc(-c3ccccc3)nc2[C@@H]1CC1CCCCC1`, the inhibition in test [1] was determined as 25.6%. The values for the IC50 in test [2] and in test [3] were 33.1 µM and more than 100 µM, respectively.

For `CC(C)C[C@@H]1c2nc(-c3ccccc3)cn2CCN1C(=O)[C@@H](N)CO`, in test [1], the inhibition was found to be 4%. The IC50 in test [2] and in test [3] was more than 100 µM each time.
